Compounds with a hit are over-represented: about 1.7% of the library has one in this group of screens.
STEP inh = STEP (human) phosphatase inhibition; recombinant STEP, OMFP fluorogenic substrate, fluorescence; inhibition, % at 20 µM; hit rate 0.25% among 360,000;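 active means inhibition at 20 µM, scaled per plate between control wells, above about 37%, limit read from the data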;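 further: 0% = DMSO with enzyme and substrate and 100% = substrate only without enzyme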
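Measure: Control-normalized % inhibition with plate pattern correction | Test system: STEP phosphatase, cell-free reaction | Medium: pH 6.0 Bis-Tris with DTT and Tween 20 | Technique: Fluorescence, 480/540 nm | Times: Reaction 20 min, ambient temperature | Doses: Single compound dose of 20 µM, 1% DMSO final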
DNMT1 inh = blocks human DNA methyltransferase DNMT1. P26358. hit rate 0.83% among 360,000. inhibition (reported as % activation of signal), % at 10 µM. DNMT1 molecular beacon, Hinp1I cleavage, fluorescence; in the data active means inhibition above about 50%
SUMO1 PPI mod = modulators of human SUMO1-mediated protein-protein interactions. hit rate 0.33% among 360,000. SUMO1 binding to a labelled peptide, TR-FRET, 1 h. inhibition, % at 20 µM. P63165; in the data active means inhibition above about 37%
Scp1 inh = inhibitors of human Scp-1 phosphatase; Q9GZU7; Recombinant Scp1, phosphopeptide, malachite green phosphate absorbance; inhibition, % at 20 µM; hit rate 0.88% among 340,000;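 active means inhibition above about 50% at 20 µM, limit read from the data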;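 further: plate controls were DMSO wells with enzyme for no effect and wells lacking enzyme for full effect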
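Incubation: 45 min enzyme reaction at room temperature / System: truncated SCP-1 phosphatase (76-261aa) / Reagent: Phospho 17-mer peptide substrate / Buffer or medium: Acidic Tris acetate buffer with magnesium and detergent / Signal: absorbance at 630 nm / Doses: one concentration, 20 µM, with 1.0% DMSO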
LMPTP block = LMPTP (human) inhibition | P24666 | recombinant LMPTP-A, OMFP fluorogenic substrate, fluorescence intensity | inhibition, % at 20 µM | hit rate 0.22% among 360,000;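 active means compounds that cut the enzyme signal by at least half of the control window in the single-dose screen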;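 further: plate controls were DMSO wells with enzyme plus substrate for no effect and substrate without enzyme for full effect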
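Buffer or medium: Bis-Tris pH 6.0, DTT, detergent; Assay system: LMPTP-A enzyme; Quantity: 0.625 nM enzyme; Detection: endpoint fluorescence intensity; Times: 50 min dark incubation at room temperature; Controls: substrate-only low control, DMSO enzyme-plus-substrate high control; Doses: single 20 µM dose; Read-out: percent inhibition versus substrate-only and uninhibited controls; Reagent: 400 µM OMFP.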
Beacon interf DR = counter-screen for DNMT1 inhibitors: spectral interference, dose response. 200 tested, under 10 active. shares compounds with DNMT1 inh. IC50, µM. molecular beacon fluorescence; call rule not given here
DNMT1 inh conf = DNMT1 inhibition confirmation, single concentration | shares compounds with DNMT1 inh | DNMT1 molecular beacon HinP1I cleavage, fluorescence | inhibition, % at 10 µM | hit rate 8% among 2,300;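 active means average inhibition of at least 30% in the single-concentration confirmation test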
Beacon interf = shows spectral interference in the DNMT1 beacon assay; shares compounds with DNMT1 inh; DNMT1 molecular beacon spectral interference counterscreen, fluorescence 485/520; hit rate 1% among 2,300; AID 602387; activation (fluorescence interference), % at 10 µM;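 active means activation of at least 30% at 10 µM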;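 further: DNMT1 catalytic domain with a HinP1I cleavage step and a FAM/dabcyl DNA beacon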
* = called active by the depositor; · = no result shown.

SMILES	STEP inh	DNMT1 inh	SUMO1 PPI mod	Scp1 inh	LMPTP block	DNMT1 inh conf	Beacon interf	others
Cc1nc(NC(=O)CC(C)C)sc1-c1csc(Nc2ccc(Cl)cc2Cl)n1	-3	-28	4	2	1	·	·
Cc1ccc(OCc2ccoc2C(=O)O)cc1C	4	54*	4	50	0	4	-1
COc1ccccc1N1CCN(/N=C/c2ccc(Cl)c([N+](=O)[O-])c2)CC1	4	99*	-9	4	2	35*	6	Beacon interf DR=>99
Cc1cccc(Cl)c1OCCCn1ccnc1	1	67*	-1	-8	0	2	1
COc1ccc(S(=O)(=O)N(C)c2ccc(C(=O)Nc3ccccc3C(=O)N3CCOCC3)cc2)cc1OC	2	0	2	3	-1	·	·
Cc1csc(-c2nc3ccccc3n2C(C(=O)NC(C)(C)C)c2cc3ccccc3o2)c1 (configuration not stated)	·	·	2	·	3	·	·
COc1ccccc1C#Cc1cnc2c(c1)C(=O)N([C@H](C)CO)C[C@H](C)[C@@H](CN(C)S(=O)(=O)c1cn(C)cn1)O2	-1	100*	-2	·	-2	7	9
Cc1cc(-c2nn(-c3ccccc3)cc2/C=C2\SC(N)=NC2=O)ccc1OC(C)C	0	-18	-7	-2	1	·	·
O=C(CSc1ccc([N+](=O)[O-])cn1)Nc1ccc2c(c1)OCO2	0	-2	-43	-8	1	·	·
CCOc1cc2[nH]c(=S)n(CCC(=O)NCc3ccc(OC)cc3)c(=O)c2cc1OCC	4	59*	6	-7	1	-3	-10
COc1ccc2nc3n(c(=O)c2c1)-c1ncccc1C(=O)NC3C (configuration not stated)	0	1	0	·	0	·	·
COc1cccc(NC(=O)CSc2nnc(-c3ccco3)c(-c3ccco3)n2)c1	9	87*	26	66*	3	2	0
CSc1nnc(-c2ccco2)c(-c2ccco2)n1	3	95*	22	47	5	2	4
COC(=O)c1sc(N2C(=O)c3oc4ccccc4c(=O)c3C2c2cccs2)nc1C (configuration not stated)	-3	60*	-11	1	-2	2	-3
COCCn1c(-c2ccc(-c3ccc([N+](=O)[O-])cc3Br)o2)nc2c1c(=O)[nH]c(=O)n2CC(C)C	0	70*	-8	-7	4	-1	-1
O=C(c1ccc2n[nH]nc2c1)N1CCN(c2ccc(C(F)(F)F)cn2)CC1	1	-1	-1	-1	-2	·	·
Cc1cc(C(=O)NNC(=O)/C=C/c2ccco2)c(C)o1	0	88*	14	66*	0	26	5
Cc1ccc(Nc2nc(-c3ccc(S(=O)(=O)N4CCCC4)cc3)cs2)cc1C	0	-14	-2	-1	4	·	·
CSc1ccc(C(=O)N2CCC(CCC(=O)NCc3ccc(F)cc3)CC2)cc1	-2	0	6	-7	0	·	·
Cc1ccccc1Cn1ccc(NC(=O)c2cc3ncc(Br)cn3n2)n1	-3	0	-5	-6	-1	·	·
C=C/C(C)=C/C[C@H]1C(=C)CCC2[C@](C)(C(=O)O)CCC[C@@]21C (some centres not stated)	-1	89*	14	12	2	2	-7
COc1ccc(C(=O)OCC(=O)Nc2ncc([N+](=O)[O-])s2)cc1OC	17	99*	28	51*	23	86*	-4	Beacon interf DR=>99
COc1ccc(O)c(C(c2c(C)[nH][nH]c2=O)c2c(C)[nH][nH]c2=O)c1	2	53*	43*	1	9	1	-2
Cc1csc2c(=O)sc(NC(=O)c3ccco3)nc12	9	0	-21	6	25	·	·
COc1ccc(N2CCN(C(=O)COC(=O)c3cccc(OC)c3O)CC2)cc1	1	6	1	-4	-2	·	·
SMILES	STEP inh	DNMT1 inh	SUMO1 PPI mod	Scp1 inh	LMPTP block	DNMT1 inh conf	Beacon interf	others
COc1ccc(NS(=O)(=O)c2ccc(O)c(NC(=O)c3cc4c(C)nn(-c5ccc(F)cc5)c4s3)c2)cc1	-2	97*	12	16	3	69*	-4	Beacon interf DR=>99
O=C(CSc1c2c(nc3ccccc13)CCCC2)NCc1ccco1	0	0	-2	-1	-1	·	·
COc1cccc(N(C(=O)Cn2nnc(-c3cccs3)n2)C(C(=O)NC2CCCCC2)c2ccncc2)c1 (configuration not stated)	-2	68*	2	-11	2	0	-2
CCCC1=NN2C(=N)/C(=C\c3ccc(SCc4ccco4)o3)C(=O)N=C2S1	16	105*	50*	81*	51*	14	-1
O=C(CCCn1nnnc1CN1CCOCC1)N1CCC(c2ccccc2Cl)C1 (configuration not stated)	-2	-2	-1	-7	0	·	·
Cc1cccc(C)c1NC(=O)CNC(=O)c1ccc(COc2ccccc2)o1	-2	2	0	1	-1	·	·
O=S(=O)(/C=C/c1ccccc1)N1CCOCC1	0	-4	1	-15	0	·	·
Cc1c(=O)n(OCc2ccccc2F)c2ccccc2[n+]1[O-]	-3	84*	-19	-10	1	3	1
Cc1cccc(Nc2nnc(SCC(=O)c3c(N)n(C4CC4)c(=O)[nH]c3=O)s2)c1	-1	2	1	-3	2	·	·
COc1ccc2nc(C)cc(SCC(=O)Nc3c(C)cc(C)cc3C)c2c1	2	55*	-3	-4	25	4	-1
O=C1C(=Cc2ccco2)C(=O)c2ccccc21	2	-2	6	-4	1	·	·
CC1(C)C[C@H](O)[C@]2(CO)[C@H](O)C[C@]3(C)C(=CCC4[C@@]5(C)CC[C@H](O)C(C)(C)C5CC[C@]43C)[C@@H]2C1 (some centres not stated)	0	71*	3	-3	0	2	-5
Cc1cc(C)n(CCN(C)C(=O)c2cc(COc3c(F)cccc3F)on2)n1	0	51*	1	-8	-1	0	3
O=C(NCC1CCCO1)c1cc2nc(-c3ccco3)cc(C(F)(F)Cl)n2n1 (configuration not stated)	7	11	-14	20	0	·	·
COc1ccc(NC(=O)C[C@@H]2C(=O)N(c3ccc(OC)cc3)CC2(C)C)cc1	0	-4	-5	·	-1	·	·
Cn1c(=O)c2cc(S(=O)(=O)NC(C(=O)Nc3cccc(F)c3)c3ccccc3)ccc2n(C)c1=O (configuration not stated)	-8	83*	4	-7	0	1	4
COc1ccc(-c2ccc(-c3noc(-c4ccco4)n3)c(OC)n2)cc1	-1	0	3	-4	1	·	·
Cc1cccc(N=C2NC(=O)/C(=C/C=C/c3ccco3)S2)c1	0	85*	14	15	6	14	1
COc1ccc(C(=O)c2ccc(OC)c(OC)c2)cc1OC	0	2	1	-5	-2	·	·
Clc1cccc(Cc2c(-c3ccco3)nc3ccc(Br)cn23)c1	0	68*	5	·	13	19	2

High-throughput results (PubChem BioAssay)
